Measured values taken from ChEMBL document CHEMBL4373657, “Derivatives of a new heterocyclic system - pyrano[3,4-c][1,2,4]triazolo[4,3-a]pyridines: synthesis, docking analysis and neurotropic activity” (Medchemcomm, 2019).
Active and inactive are the calls of the source. No cut-off for these calls is given here.

Experiments:
Mus musculus [1] = assay: Anticonvulsant activity in mouse assessed as proportion of animals displaying reduction in PTZ-induced clonic seizures at 50 mg/kg, ip administered 45 mins before PTZ stimulation relative to control; assay type: functional; design: scale not given: the % may be the effect or the level left
Outline: (§1)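 Outbred mice (18–22 g), 8 per dose. Compounds given i.p. at 10–100 mg kg–1 as a carboxymethylcellulose/Tween-80 suspension, 45 min before s.c. pentylenetetrazole 90 mg kg–1; controls received emulsifier. Endpoint was prevention of clonic seizures. ED50 was derived by Litchfield–Wilcoxon probit analysis.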

[2] = Neurotoxicity in ip dosed mouse assessed as myorelaxation measured for 2 mins by rotarod test; assay type: toxicity, organism-based; conditions: in vivo
Outline: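 Mice were placed on a corrugated rubber-coated metal rod rotating at 5 rpm, and the number staying on for 2 min was counted. TD50 was derived by Litchfield–Wilcoxon probit analysis.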

[3] = Neurotoxicity in ip dosed mouse assessed as maximum tolerated dose by rotarod test; assay type: toxicity, organism-based; conditions: in vivo
Outline: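 Mice given compounds i.p. at […] to 1800 mg/kg to establish the maximal tolerated dose.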

Mus musculus [4] = assay: Anticonvulsant activity in mouse assessed as MES-induced […] seizures at 10 to 100 mg/kg, ip administered 45 mins before electrical stimulation; assay type: functional, organism-based
Mus musculus [5] = assay: Anticonvulsant activity in mouse assessed as MES-induced tonic seizures at 10 to 100 mg/kg, ip administered 45 mins before electrical stimulation; assay type: functional, organism-based
Outline: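 Mice, 8 per dose. Compounds given i.p. at 10, 25, 50, 75 or 100 mg kg–1 in carboxymethylcellulose/Tween-80 suspension, 45 min before maximal electroshock (50 mA, 0.2 s, 50 imp s–1); controls received emulsifier. Endpoint was prevention of the tonic-extensor phase.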

[6] = Neurotoxicity in mouse assessed as motor coordination at 50 to 100 mg/kg, ip by rotarod test; assay type: toxicity, organism-based; conditions: in vivo
Outline: (§2)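 Mice dosed i.p. at 50–100 mg kg–1; reference drugs given at effective anticonvulsant doses. Mice were placed on a corrugated rubber-coated metal rod rotating at 5 rpm, and the number staying on for 2 min was counted. TD50 was derived by Litchfield–Wilcoxon probit analysis.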

[7] = Neurotoxicity in mouse assessed as myorelaxation at 50 to 100 mg/kg, ip measured for 2 mins by rotarod test; assay type: toxicity, organism-based; conditions: in vivo; outline: as §2
Mus musculus [8] = assay: Anticonvulsant activity in ip dosed mouse assessed as reduction in PTZ-induced clonic seizures administered 45 mins before PTZ stimulation; assay type: functional; outline: as §1
Mus musculus [9] = assay: Anticonvulsant activity in mouse assessed as reduction in PTZ-induced clonic seizures at 25 mg/kg, ip administered 45 mins before PTZ stimulation; assay type: functional, organism-based; outline: as §1
[10] = Protection index, ratio of TD50 for neurotoxicity in ip dosed mouse to ED50 for anticonvulsant activity in ip dosed mouse; assay type: toxicity, organism-based; conditions: in vivo, read-out: Ratio TD50/ED50
Rattus norvegicus [11] = assay: Antianxiety activity in Wistar rat assessed as horizontal movement of animals at 50 mg/kg, ip measured for 5 mins by open field test; assay type: functional, organism-based
Outline: (§3)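 Male Wistar rats (120–140 g), n = 8 per compound, control and reference. Single i.p. dose of 50 mg kg–1 as a suspension in methylcarboxycellulose with Tween-80; controls received emulsifier. Daytime, natural light. Over 5 min, horizontal movements, rearings (vertical movements) and cell sniffings were counted.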

Rattus norvegicus [12] = assay: Antianxiety activity in Wistar rat assessed as vertical movement of animals at 50 mg/kg, ip measured for 5 mins by open field test; assay type: functional, organism-based; outline: as §3
Mus musculus [13] = assay: Antianxiety activity in mouse assessed as time spent in closed arms at 50 mg/kg, ip measured for 5 mins by elevated plus maze test (reference value: 278.2 secs); assay type: functional
Rattus norvegicus [14] = assay: Antianxiety activity in Wistar rat assessed as increase in number of sniffing cell examinations at 50 mg/kg, ip measured for 5 mins by open field test; assay type: functional, organism-based; outline: as §3
Mus musculus [15] = assay: Sedative activity in mouse assessed as time spent in center at 50 mg/kg, ip measured for 5 mins by elevated plus maze test (reference value: 21.8 secs); assay type: functional
Mus musculus [16] = assay: Antianxiety activity in mouse assessed as increase in time spent in open arms at 50 mg/kg, ip measured for 5 mins by elevated plus maze test; assay type: functional
Mus musculus [17] = assay: Antidepressant activity in mouse assessed as latent period of first immobilization at 50 mg/kg, ip measured for 6 mins by forced swimming test (reference value: 92 secs); assay type: functional
Outline: (§4)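 Each mouse swam in a glass container (22 cm high, 14 cm diameter) one-third filled with water, under natural light. Over 6 min, latency to first immobilization, total immobilization time and total active swimming time were recorded.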

Mus musculus [18] = assay: Antidepressant activity in mouse assessed as total time of immobilization at 50 mg/kg, ip measured for 6 mins by forced swimming test (reference value: 81 secs); assay type: functional; outline: as §4
Mus musculus [19] = assay: Antidepressant activity in mouse assessed as total time of active swimming at 50 mg/kg, ip measured for 6 mins by forced swimming test (reference value: 282 secs); assay type: functional; outline: as §4
Mus musculus [20] = assay: Antianxiety activity in mouse assessed as decrease in number of entries into closed arms at 50 mg/kg, ip measured for 5 mins by elevated plus maze test; assay type: functional, organism-based

Row | SMILES | Activity (Mus musculus [1]) [%] | TD50 at 2 min [2] [mg/kg] | MTD [3] [mg/kg] | Activity (Mus musculus [4]) | Activity (Mus musculus [5]) | Activity [6] | Activity [7] | ED50 (Mus musculus [8]) [mg/kg] | anticonvulsant activity (active/inactive) (Mus musculus [9]) | selectivity ratio [10] | Activity (Rattus norvegicus [11]) | Activity (Rattus norvegicus [12]) | Time (Mus musculus [13]) [s] | Activity (Rattus norvegicus [14]) | Time (Mus musculus [15]) [s] | Time (Mus musculus [16]) [s] | Time (Mus musculus [17]) [s] | Time (Mus musculus [18]) [s] | Time (Mus musculus [19]) [s] | inhibition (Mus musculus [20])
1 | CC1(C)Cc2c(C#N)c(Nc3ccccc3)n3c(SCC(=O)c4ccc(Cl)cc4)nnc3c2CO1 | 20 | > 500 | 1150 | inactive | inactive | Non-Toxic | Non-Toxic | – | – | – | – | – | – | – | – | – | – | – | – | –
2 | COc1cccc(NC(=O)CSc2nnc3c4c(c(C#N)c(Nc5ccc(C)cc5)n23)CC(C)(C)OC4)c1 | 40 | > 500 | 1100 | inactive | inactive | Non-Toxic | Non-Toxic | – | – | – | – | – | – | – | – | – | – | – | – | –
3 | CCOC(=O)C(Sc1nnc2c3c(c(C#N)c(Nc4ccccc4)n12)CC(C)(C)OC3)c1ccccc1 (stereo not drawn) | 60 | 520 | 1200 | inactive | inactive | Non-Toxic | Non-Toxic | 44 | Active | 11.8 | inactive | inactive | 199 | Active | 95 | 6 | 156 | 76 | 284 | –
4 | CC1(C)Cc2c(C#N)c(Nc3ccccc3)n3c(SCC(=O)N(c4ccccc4)c4ccccc4)nnc3c2CO1 | 80 | 580 | 1250 | inactive | inactive | Non-Toxic | Non-Toxic | 21 | Active | 27.6 | inactive | inactive | 133 | Active | 79 | 88 | 162 | 43 | 317 | –
5 | COc1ccc(CSc2nnc3c4c(c(C#N)c(Nc5ccc(C)cc5)n23)CC(C)(C)OC4)cc1 | 60 | 600 | 1500 | inactive | inactive | Non-Toxic | Non-Toxic | 44 | Active | 13.6 | inactive | inactive | 200.6 | Active | 88 | 11.4 | 158 | 71 | 289 | –
6 | Cc1cccc(NC(=O)CSc2nnc3c4c(c(C#N)c(Nc5ccccc5)n23)CC(C)(C)OC4)c1 | 20 | > 500 | 1300 | inactive | inactive | Non-Toxic | Non-Toxic | – | – | – | – | – | – | – | – | – | – | – | – | –
7 | CC1(C)Cc2c(C#N)c(Nc3ccccc3)n3c(SCCCc4ccccc4)nnc3c2CO1 | 60 | 560 | 1250 | inactive | inactive | Non-Toxic | Non-Toxic | 23 | Active | 24 | inactive | inactive | 223 | Active | 67 | 10 | 139 | 115 | 245 | Active
